Reference: ChEMBL document CHEMBL1153331, “Antitumour and antimalarial activity of artemisinin-acridine hybrids” (Bioorg Med Chem Lett, 2009)
Each block holds one compound with its values, some of them ahead of it. The source made the active and inactive calls. The calls are words filed in the database; no cut-off is given here.

Experiments:
[1] = system: MDA-MB-231; experiment: Cytotoxicity against human MDA-MB-231 cells after 72 hrs by MTT assay; assay type: functional, cell-based; settings: MDA-MB-231, 72 h
[2] = system: HL-60; experiment: Induction of apoptosis in human HL60 cells assessed as induction of mitochondrial membrane depolarization at 10 uM after 24 hrs by tetramethylrhodamine ethyl ester-based flow cytometry; assay type: functional
In short: (§1)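 HL60 cells treated 24 h; 5 × 10^5 cells washed in HBSS, loaded with 50 nM TMRE in HBSS for 10 min at 37 °C; ≥500 cells read by flow cytometry on FL-2 to score depolarised mitochondria; mean ± SD of three independent experiments, Mann-Whitney U vs drug blank.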

[3] = system: HL-60; experiment: Induction of apoptosis in human HL60 cells assessed as accumulation at sub-G0/G1 phase at 10 uM after 24 hrs by propidium iodide-based flow cytometry; assay type: functional
In short: (§2)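 HL60 cells treated 24 h; 1 × 10^6 cells washed in HBSS, fixed in ice-cold 70% ethanol at −20 °C for 2 h, stained with PI (40 µg/mL) plus RNase 0.1 mg/mL and 3.8 mM sodium citrate in PBS, 30 min at 37 °C; ≥5000 cells read on FL-2; sub-G0/G1 fraction from DNA content; mean ± SD of three independent experiments, Mann-Whitney U vs drug blank.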

[4] = system: HL-60; experiment: Induction of apoptosis in human HL60 cells assessed as induction of mitochondrial membrane depolarization by tetramethylrhodamine ethyl ester-based flow cytometry; assay type: functional, cell-based; in short: as §1
[5] = system: HL-60; experiment: Induction of apoptosis in human HL60 cells assessed as accumulation at sub-G0/G1 phase after 24 hrs by propidium iodide-based flow cytometry; assay type: functional, cell-based; in short: as §2
[6] = system: MCF7; experiment: Cytotoxicity against human MCF7 cells after 72 hrs by MTT assay; assay type: functional, cell-based; settings: MCF7, 72 h
[7] = system: HL-60; experiment: Induction of apoptosis in human HL60 cells assessed as caspase-3 activation after 24 hrs by Western blot analysis; assay type: functional, cell-based
In short: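 HL60 cells treated 24 h with 0.5, 1.0, 5 or 10 µM alongside untreated control; 3 × 10^6 cells washed and sonicated, protein by Bradford; 20 µg per lane denatured 3 min at 95 °C, resolved on 14% SDS–PAGE, transferred to nitrocellulose; read-out pro-caspase-3 (32 kDa) and processed active subunit.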

[8] = system: Plasmodium falciparum; experiment: Antimalarial activity after 48 hrs against chloroquine-sensitive Plasmodium falciparum 3D7 by [3H]hypoxanthine uptake; assay type: functional, organism-based
[9] = system: HL-60; experiment: Induction of apoptosis in human HL60 cells assessed as induction of mitochondrial membrane depolarization at 1 uM by tetramethylrhodamine ethyl ester-based flow cytometry; assay type: functional, cell-based; in short: as §1
[10] = Cytotoxicity against human HT29-AK cells after 72 hrs by MTT assay; assay type: functional, cell-based
[11] = system: HL-60; experiment: Cytotoxicity against human HL60 cells after 72 hrs by MTT assay; assay type: functional, cell-based; settings: HL-60, 72 h
In short: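 MTT viability: 2.5 × 10^4 cells/well in triplicate, exposed to 0.01–100 µM compound for 72 h at 37 °C, 5% CO2; MTT 3 h at 37 °C, SDS/DMF lysis 4 h; absorbance 570 nm (reference 590 nm); expressed as % of vehicle-only cells; IC50 from individual inhibition curves; means of three experiments with SD.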

[12] = system: Calf thymus DNA; experiment: Binding affinity to calf thymus DNA assessed as change in thermal melting temperature at compound to polynucleotide ratio of 0.3 at pH 7 by thermal melting analysis; settings: Bos taurus
[13] = system: Calf thymus DNA; experiment: Binding affinity to calf thymus DNA by fluorimetric binding titration study; assay type: nucleic-acid assay; settings: Bos taurus
[14] = system: Nucleic Acid; experiment: Binding affinity to poy A-poly T DNA assessed as change in thermal melting temperature at compound to polynucleotide ratio of 0.3 at pH 7 by […]; assay type: nucleic-acid assay
In short: (§3)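 Thermal melting of ds-polynucleotides at r = [compound]/[polynucleotide] = 0.3, pH 7 Na cacodylate buffer 0.02 M (I = 0.005 M; poly A–poly T at I = 0.05 M); ΔTm reported, error ±0.5 °C.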

[15] = system: Nucleic Acid; experiment: Binding affinity to poy A-poly U RNA assessed as change in thermal melting temperature at compound to polynucleotide ratio of 0.3 at pH 7 by […]; assay type: nucleic-acid assay; in short: as §3
[16] = system: Calf thymus DNA; experiment: Binding affinity to calf thymus DNA assessed as intercalation into double helix by circular dichroism analysis; assay type: nucleic-acid assay; settings: Bos taurus
In short: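 CD spectra of ct-DNA (1 × 10^-5 mol dm^-3) titrated at various r = [compound]/[ctDNA], change followed at 280 nm; induced acridine CD band at ct-DNA 1 × 10^-4 mol dm^-3; pH 7 Na cacodylate buffer, I = 0.05 M.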

[17] = system: Nucleic Acid; experiment: Binding affinity to poy A-poly U RNA by fluorimetric binding titration study; assay type: nucleic-acid assay
[18] = system: Nucleic Acid; experiment: Binding affinity to poy A-poly U RNA assessed as intercalation into double helix by circular dichroism analysis; assay type: nucleic-acid assay

SMILES: COc1ccc2nc3cc(Cl)ccc3c(NCCCNC(=O)C[C@H]3O[C@@H]4O[C@@]5(C)CC[C@H]6[C@H](C)CC[C@@H]([C@H]3C)[C@@]46OO5)c2c1
IC50 [1]: 11.6 µM
Activity [2]: 98%
Activity [3]: 57%
Activity [4]: Dose-dependent effect
Activity [5]: Dose-dependent effect
IC50 [6]: 11.8 µM
Activity [7]: Dose-dependent effect
IC50 [8]: 0.0224 µM
Activity [9]: Active
IC50 [10]: 9.91 µM
IC50 [11]: 3.08 µM

SMILES: COc1ccc2nc3cc(Cl)ccc3c(NCCNC(=O)C[C@H]3O[C@@H]4O[C@@]5(C)CC[C@H]6[C@H](C)CC[C@@H]([C@H]3C)[C@@]46OO5)c2c1
IC50 [1]: 49 µM
ΔTm [12]: 3.1 °C
Ks [13]: 1 ×10⁶ /M
ΔTm [14]: 0.6 °C
IC50 [6]: 13.7 µM
ΔTm [15]: 2.4 °C
IC50 [8]: 0.00596 µM
Activity [16]: inactive
Ks [17]: 1 ×10⁶ /M
Activity [18]: inactive
IC50 [10]: 194 µM
IC50 [11]: 1.17 µM

SMILES: C[C@H]1[C@@H](O)O[C@@H]2O[C@@]3(C)CC[C@H]4[C@H](C)CC[C@@H]1[C@@]24OO3 [ARTENIMOL]
IC50 [1]: 99.8 µM
IC50 [6]: 45.2 µM
IC50 [8]: 0.0023 µM
IC50 [10]: 16.1 µM

SMILES: COc1ccc2nc3cc(Cl)ccc3c(NCCCCNC(=O)C[C@H]3O[C@@H]4O[C@@]5(C)CC[C@H]6[C@H](C)CC[C@@H]([C@H]3C)[C@@]46OO5)c2c1
IC50 [1]: 43.3 µM
IC50 [6]: 11.7 µM
IC50 [8]: 0.0203 µM
IC50 [10]: 247 µM
IC50 [11]: 1.58 µM

ΔTm [12]: 9.3 °C
Ks [13]: 1 ×10⁶ /M
ΔTm [14]: 2.9 °C
ΔTm [15]: 2.2 °C
Ks [17]: 1 ×10⁶ /M
SMILES: COc1ccc2nc3cc(Cl)ccc3c(NCCN)c2c1
IC50 [1]: 8.12 µM
IC50 [10]: 6.57 µM
IC50 [11]: 12.5 µM

SMILES: COc1ccc2nc3cc(Cl)ccc3c(N3CCN(C(=O)C[C@H]4O[C@@H]5O[C@@]6(C)CC[C@H]7[C@H](C)CC[C@@H]([C@H]4C)[C@@]57OO6)CC3)c2c1
IC50 [1]: 21.1 µM
IC50 [6]: 3.51 µM
IC50 [8]: 0.29 µM
IC50 [10]: > 750 µM
IC50 [11]: 0.56 µM
